Measured values from different studies.
Each line is one published result; the experiments were not run side by side.
PIK3CA: Phosphatidylinositol 4,5-bisphosphate 3-kinase catalytic subunit alpha isoform (PIK3CA, Homo sapiens, UniProt P42336)
PIK3CA E545A: Phosphatidylinositol 4,5-bisphosphate 3-kinase catalytic subunit alpha isoform (PIK3CA, Homo sapiens, UniProt P42336, E545A)
PIK3CA C420R: Phosphatidylinositol 4,5-bisphosphate 3-kinase catalytic subunit alpha isoform (PIK3CA, Homo sapiens, UniProt P42336, C420R)
PIK3CA H1047L: Phosphatidylinositol 4,5-bisphosphate 3-kinase catalytic subunit alpha isoform (PIK3CA, Homo sapiens, UniProt P42336, H1047L)
PIK3CA E542K: Phosphatidylinositol 4,5-bisphosphate 3-kinase catalytic subunit alpha isoform (PIK3CA, Homo sapiens, UniProt P42336, E542K)
PIK3CA I800L: Phosphatidylinositol 4,5-bisphosphate 3-kinase catalytic subunit alpha isoform (PIK3CA, Homo sapiens, UniProt P42336, I800L)
PIK3CA H1047Y: Phosphatidylinositol 4,5-bisphosphate 3-kinase catalytic subunit alpha isoform (PIK3CA, Homo sapiens, UniProt P42336, H1047Y)
PIK3CA M1043I: Phosphatidylinositol 4,5-bisphosphate 3-kinase catalytic subunit alpha isoform (PIK3CA, Homo sapiens, UniProt P42336, M1043I)

target | test | conditions | remaining binding | Structure (SMILES)
PIK3CA | cell-free assay, competition with immobilised ligand | 1 µM | 76% | Nc1cnc(N2CCc3cc(S(=O)(=O)Nc4c(F)cc(Cl)cc4F)cc(N4CCCC4=O)c32)nc1
PIK3CA E545A | binding, competition with immobilised ligand | 1 µM | 89% | Nc1ncc2c(n1)-c1c([nH]c3ccc(C#CC4CC4)cc13)CCCC2
PIK3CA C420R | cell-free assay, competition with immobilised ligand | 1 µM | 93% | C[C@H](NC(=O)c1cnc2n1[C@](C)(Cc1ccc(C#N)cc1)C(=O)N2c1cc(Cl)c(F)c(Cl)c1)C(=O)NC1(c2ccccn2)CC1
PIK3CA C420R | binding | 1 µM | 100% | C[C@@H]1CCN(c2nccc(-c3cnn4ncccc34)n2)C1
PIK3CA H1047L | binding, competition with immobilised ligand | 1 µM | 80% | O=C(c1ccc(Nc2ncc(Cl)c(-c3cc4ccccc4s3)n2)cc1)N1CCC(N2CCCC2)CC1
PIK3CA E542K | cell-free assay, competition with immobilised ligand | 1 µM | 100% | O=C(O)c1cc(-c2ccc(C3CCNCC3)cc2)c2ccc(-c3ccc(C(F)(F)F)cc3)cc2c1
PIK3CA E545A | binding | 10 µM | 58% | CN1CCN(c2ccc(Nc3nccc(-c4cccc([N+](=O)[O-])c4)n3)cc2C(F)(F)F)CC1
PIK3CA | cell-free assay, competition with immobilised ligand | 0.1 µM | 97% | CCN(CC)Cc1cc(Nc2ccnc3cc(Cl)ccc23)ccc1O
PIK3CA I800L | binding, competition with immobilised ligand | 0.1 µM | 71% | C[C@@H](c1ccc(-n2cnc3c(N)ncnc32)cc1)N1CCc2nn(C)c(Cc3ccccc3)c2C1=O
PIK3CA H1047Y | binding, competition with immobilised ligand | 1 µM | 81% | COc1cnc(Nc2cccc(S(N)(=O)=O)c2)nc1N1CCN(c2ccccc2)C(=O)C1
PIK3CA | binding, competition with immobilised ligand | 10 µM | 100% | c1cncc(-c2cccc(Nc3nccc(NC4CCCCC4)n3)c2)c1
PIK3CA H1047L | binding, competition with immobilised ligand | 1 µM | 100% | O=C(c1ccc(Nc2nccc(-c3cc4ccccc4s3)n2)cc1)N1CCC(N2CCCC2)CC1
PIK3CA M1043I | binding | 1 µM | 100% | F[C@@H]1CCN(c2nccc(-c3cnn4ncccc34)n2)C1
Phosphatidylinositol 4,5-bisphosphate 3-kinase catalytic subunit alpha isoform (PIK3CA, Homo sapiens, UniProt P42336, E545K) | binding, competition with immobilised ligand | 1 µM | 70% | O=C(c1ccc(Nc2ncc(Cl)c(-c3ccc(Cl)s3)n2)cc1)N1CCC(N2CCCC2)CC1
PIK3CA C420R | binding | 1 µM | 78% | COc1ccnn2ncc(-c3ccnc(N(C)C)n3)c12
PIK3CA | binding, competition with immobilised ligand | 1 µM | 100% | O=C(NCC1CCOCC1)c1n[nH]cc1NC(=O)c1c(F)cccc1F
PIK3CA E545A | cell-free assay, competition with immobilised ligand | 1 µM | 96% | CN([C@@H]1CCc2c(CC(=O)O)c3cc(S(C)(=O)=O)ccc3n2C1)S(=O)(=O)c1ccc(F)cc1
PIK3CA M1043I | binding | 1 µM | 100% | CN(CCCC(F)(F)F)c1nccc(-c2cnn3ncccc23)n1
PIK3CA H1047Y | cell-free assay, competition with immobilised ligand | 1 µM | 76% | NS(=O)(=O)c1cc(NC(=O)C2(c3ccccc3Cl)CC2)ccc1Oc1cccc(Cl)c1
PIK3CA C420R | binding | 1 µM | 100% | Cc1cnn2ncc(-c3ccnc(N(C)C)n3)c2c1
PIK3CA I800L | cell-free assay, competition with immobilised ligand | 1 µM | 81% | CNCc1ccccc1-c1csc([C@H](C)Nc2nc(C)nc3cc(OC)c(OC)cc23)c1
PIK3CA I800L | binding | 1 µM | 71% | N[C@@H]1CCN(c2nccc(-c3cnn4ncccc34)n2)C1
PIK3CA E542K | cell-free assay, competition with immobilised ligand | 1 µM | 100% | O=S(=O)(NC1CCC(c2cc(F)ccc2F)(S(=O)(=O)c2ccc(Cl)cc2)CC1)C(F)(F)F (stereo not drawn)
PIK3CA E542K | binding | 1 µM | 43% | CC1CCCN1c1nccc(-c2cnn3ncccc23)n1 (stereo not drawn)
